From ChEMBL document CHEMBL1139471, “Antitumor polycyclic acridines. 17. Synthesis and pharmaceutical profiles of pentacyclic acridinium salts designed to destabilize telomeric integrity” (J Med Chem, 2005) come the findings set out here.

Series [1] can be described thus: Inhibition of telomerase by TRAP assay. The arrangement: species or system Homo sapiens.
The nature of series [2]: Growth inhibition of NCI60 cell panel. Particulars: Homo sapiens; call rule not given here. The series is classed as functional. A digest of the protocol: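 NCI 60 human tumor cell panel with a 2-day drug exposure; mean GI50 reported.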
Series [3] is described as follows: Selectivity index, ratio of mean GI50 for NCI60 cell panel to IC50 for telomerase. The series is classed as functional, Homo sapiens. A digest of the protocol: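 Selectivity index calculated as mean GI50 (NCI 60 panel, 2-day exposure) divided by the telomerase IC50 from the TRAP assay.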
The nature of series [4]: Aqueous solubility at 25 degC. The series is classed as physicochemical. Particulars: water.
Series [5] can be described thus: Stability in RPMI tissue culture medium at 37 degC after 72 hrs. The class given is ADME. In outline: (§1)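 Drug at 10 μM in RPMI containing 10% FBS without cells, held at 37 °C up to 72 h. Monitored by absorbance at λmax and spectrum shape, and by HPLC of aliquots for loss of parent and appearance of new peaks. LC-MS run on the 72 h sample.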
Series [6] in a line: Metabolic stability in Sprague-Dawley rat liver microsomes assessed as drug remaining after 4 hrs. On the technique in general: Liver microsomes are a subcellular fraction often used to study metabolism.
For a further series, the system named is A549. The experiment in a line: Stability in RPMI tissue culture medium at 37 degC incubated with human A549 cells at 0.5 uM after 72 hrs. The series is classed as ADME, cell-based. Particulars: a549, 72 h. A digest of the protocol:
(§2)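 A549 or MCF-7 cells seeded at 5 × 10^5 per flask and attached overnight in RPMI with 10% serum at 37 °C. Medium then replaced with medium containing 0.5 μM drug. Medium sampled in triplicate at 0, 24, 48 and 72 h, deproteinized with acetonitrile. Isocratic C18 HPLC, fluorescence detection ex 483/em 543 nm. Drug peak height given as % of time zero; mean and SD of two flasks.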

Series [7] is described as follows: Stability in RPMI tissue culture medium at 37 degC at 10 uM after 72 hrs. The series is classed as ADME. In outline:
as §1

Another series deals with Liver microsomes. The experiment in a line: Metabolic stability in Sprague-Dawley rat liver microsomes at 2 uM after 4 hrs. The series is classed as ADME, Microsome. In outline: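 Pooled male Sprague-Dawley rat liver microsomes (0.5 mg/mL protein) in 100 mM potassium phosphate pH 7.4 with 5 mM MgCl2 and 1 mM NADPH. Drug at 2 μM final, diluted from a DMSO stock, incubated 4 h at 37 °C. Stopped with cold acetonitrile, then reverse-phase C18 HPLC of the parent peak. Controls: P450-null human lymphoblast microsomes for protein binding; DF 203 for microsomal activity.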

Series [8] in a line: Stability in RPMI tissue culture medium at 37 degC incubated with human MCF7 cells at 0.5 uM after 72 hrs. The series is classed as ADME, cell-based. Particulars: read-out: Stability. In outline:
as §2

The term IC50 denotes the midpoint of a concentration-inhibition curve. A low value points to inhibition by little substance. The GI50 is the concentration that inhibits growth by half. For the molecule `CN1c2ccccc2-c2c3c1cccc3c1ccccc1[n+]2C.[I-]`, it took 0.38 µM to reach half-maximal inhibition in series [1] (IC50). The molecule further returned a GI50 in series [2] of 1.29 µM. For the same molecule, in series [3], the Selectivity index was determined as 3.4.
As usually defined, the solubility is the concentration that dissolves in the medium under given conditions. With `COS(=O)(=O)[O-].Cc1cc2c3c([n+](C)c4ccc(F)cc4c3c1)-c1cc(F)ccc1N2C`, the midpoint of inhibition in series [1], the IC50, lay at 0.33 µM. In addition, in [2], growth was halved (GI50) at 13.2 µM. In addition, the Selectivity index in [3] came out at 40. The molecule also came in with a solubility in series [4] of 5000 µM. In addition, in [5], the Stability result is given as “Stable”. The remaining at 4 h in series [6] came out at 81%.
`COS(=O)(=O)[O-].Cc1ccc2c(c1)-c1c3c(cc(C)cc3c3cc(C)ccc3[n+]1C)N2C` gave an IC50 in [1] of 0.25 µM. In addition, the GI50 in series [2] is 0.41 µM. In [3], the Selectivity index worked out at 1.8.
As to `CC(=O)OCCCc1cc2c3c([n+](C)c4ccc(/C=C/C(=O)N5CCOCC5)cc4c3c1)-c1ccccc1N2C.[I-]`, the IC50 in series [1] is 0.38 µM. Also, in series [2], the GI50 stood at 27.5 µM. In addition, in series [3], the Selectivity index was found to be 72.4. In addition, the Activity entry (in the series with A549; in [7]) was “Not Active” throughout.
Molecule `COc1cc2c3c([n+](C)c4ccccc4c3c1)-c1ccc(/C=C/C(=O)N3CCN(C(C)=O)CC3)cc1N2C` displayed a GI50 in series [2] of 93.3 µM.
In series [1], `COC(=O)/C=C/c1ccc2c(c1)c1cccc3c1c([n+]2C)-c1ccccc1N3C` gave an IC50 of 0.2 µM.
Consider `COc1cc2c3c([n+](C)c4ccccc4c3c1)-c1ccc(/C=C/C(=O)N3CCOCC3)cc1N2C.[I-]`, for which, in series [1], it took 2.18 µM to reach half-maximal inhibition (IC50). The molecule also displayed a concentration for 50% growth inhibition (GI50) in [2] of 43.7 µM. Moreover, the Selectivity index in series [3] is reported as 2.
`CN1c2ccccc2-c2c3c1cc(/C=C/C(=O)N1CCOCC1)cc3c1cc(Cl)ccc1[n+]2C` yielded a GI50 in [2] of 12 µM.
Consider `CN1c2ccccc2-c2c3c1cccc3c1cc(/C=C/C(=O)N3CCOCC3)ccc1[n+]2C.[I-]`, for which the IC50 in series [1] came to 0.37 µM. In series [2], this molecule gave a GI50 of 68 µM. Further, the Selectivity index in [3] is listed as 183. In [4], this molecule had a solubility of 1000 µM. Moreover, the Stability result in series [5] was “Stable”. The molecule also yielded an Activity in the series on Liver microsomes of 66%.
In the case of `CC(=O)OCCCc1ccc2c(c1)N(C)c1cc(CCCOC(C)=O)cc3c1c-2[n+](C)c1ccccc31.[I-]`, the IC50 in [1] worked out at 2.3 µM. This molecule also yielded a GI50 in series [2] of 3.31 µM. Besides, in series [3], the Selectivity index is given as 1.45.
Molecule `CC(=O)OCCCc1cc2c3c([n+](C)c4ccc(CCCOC(C)=O)cc4c3c1)-c1ccccc1N2C.[I-]` showed an IC50 in [1] of 3.22 µM. This molecule registered a GI50 in [2] of 3.8 µM. Moreover, the Selectivity index in series [3] is listed as 1.2.
`COC(=O)/C=C/c1ccc2c(c1)N(C)c1cc(OC)cc3c1c-2[n+](C)c1ccccc31` showed an IC50 in [1] above 1 µM. For the same molecule, the GI50 in series [2] stood at 4.58 µM.
For `COC(=O)CCc1ccc2c(c1)c1cccc3c1c([n+]2C)-c1ccccc1N3C`, 3.02 µM corresponded to half-maximal inhibition in [1] (IC50).
In turn, `COc1cc2c3c([n+](C)c4ccc(/C=C/C(=O)N5CCOCC5)cc4c3c1)-c1ccccc1N2C` came in with a 50% growth inhibitory concentration (GI50) in series [2] of 9.33 µM.
The molecule `CC(=O)Nc1ccc2c3cccc4c3c([n+](C)c2c1)-c1ccccc1N4C.[I-]` registered an IC50 in [1] of 0.38 µM. This molecule also registered a GI50 in series [2] of 12 µM. For the same molecule, the Selectivity index in series [3] is recorded as 31.6. For the same molecule, in [5], the Stability result was “Stable”. The remaining at 72 h, 0.5 µM in series [8] is 43%. In addition, in series [6], the remaining at 4 h was found to be 69%.
